Results: PubChem BioAssay AID602285 (Broad Institute, 2012)
Activity calls are given as the source filed them.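 The calls were made as follows: active = AC50 at or below twice the top valid dose for that sample, with falling signal; inconclusive = flat curve with inhibition of 30 to 70%, or poor fit; inactive = activity in the wrong direction, plus the rest.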

What follows are compounds tested against Scavenger receptor class B member 1 (Mus musculus) (UniProt Q61009) (assay: SR-BI mediated DiI-HDL lipid uptake blockers – ldlA[mSR-BI] CHO cells, fluorescence plate reader, dry powder, set 8, dose response (AID 602285)). Conditions: 3 h.
Sequence of Scavenger receptor class B member 1 (Mus musculus) (Q61009 whole entry, looked up): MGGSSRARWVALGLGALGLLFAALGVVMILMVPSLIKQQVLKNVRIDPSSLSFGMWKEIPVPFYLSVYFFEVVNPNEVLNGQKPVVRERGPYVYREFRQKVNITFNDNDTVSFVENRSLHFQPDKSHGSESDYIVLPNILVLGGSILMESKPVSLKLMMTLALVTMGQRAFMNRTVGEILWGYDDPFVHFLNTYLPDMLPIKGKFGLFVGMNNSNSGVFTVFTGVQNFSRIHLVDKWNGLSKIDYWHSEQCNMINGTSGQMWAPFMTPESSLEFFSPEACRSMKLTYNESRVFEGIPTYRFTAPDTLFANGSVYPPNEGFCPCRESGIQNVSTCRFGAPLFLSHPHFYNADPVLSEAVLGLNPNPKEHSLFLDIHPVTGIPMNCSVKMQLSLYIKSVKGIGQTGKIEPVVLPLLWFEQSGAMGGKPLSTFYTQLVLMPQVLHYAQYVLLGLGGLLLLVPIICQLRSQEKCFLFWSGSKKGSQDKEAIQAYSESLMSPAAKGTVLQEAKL
Procedure, shortened: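 Assay system: ldlA[mSR-BI] cells, LDL receptor-deficient CHO line overexpressing murine SR-BI; Buffer or medium: Ham's F12, fatty acid-free BSA, HEPES pH 7.4; Dosing: pin-transferred compound series; Times: 3 h uptake at 37 °C; Measured by: bottom-read DiI fluorescence after PBS washes, excitation 550 nm, emission 595 nm; Controls: DMSO as neutral control, BLT-1 as inhibitor control.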

| AC50 | Compound |
| --- | --- |
| 0.21 µM | Cc1ccc(S(=O)(=O)N(C)C[C@@H]2Oc3ccc(NC(=O)Cc4cn(C)c5ccccc45)cc3C(=O)N([C@H](C)CO)C[C@H]2C)cc1 |
| 4.6 µM | C[C@@H]1CN([C@H](C)CO)C(=O)c2cc(NC(=O)Cc3cn(C)c4ccccc34)ccc2O[C@H]1CN(C)C(=O)Nc1ccc2c(c1)OCO2 |
| 34.4 µM | C[C@@H]1CN([C@@H](C)CO)C(=O)Cc2cc(N(C)C)ccc2O[C@@H]1CN(C)Cc1ccc(C(=O)O)cc1 |
| 4.92 µM | C[C@@H]1CN([C@H](C)CO)C(=O)c2cc(NC(=O)Cc3cn(C)c4ccccc34)ccc2O[C@H]1CN(C)C(=O)Nc1ccccc1 |
| > 70 µM (inactive) | COc1ccc(CN(C)C[C@@H]2Oc3ccc(NC(=O)CCCN(C)C)cc3C(=O)N([C@H](C)CO)C[C@H]2C)cc1 |
| 8.91 µM | C[C@H](CO)N1C[C@H](C)[C@@H](CN(C)S(=O)(=O)c2ccc(Cl)cc2)Oc2ccc(NC(=O)Cc3cn(C)c4ccccc34)cc2C1=O |
| > 70 µM (inactive) | C[C@H](CO)N1C[C@H](C)[C@H](CN(C)C)Oc2c(NS(C)(=O)=O)cccc2C1=O |
| 0.165 µM | C[C@@H]1CN([C@H](C)CO)C(=O)c2cc(NC(=O)Nc3cccc4ccccc34)ccc2O[C@H]1CN(C)S(=O)(=O)c1ccc(Cl)cc1 |
| 22.3 µM | C[C@@H]1CN([C@@H](C)CO)C(=O)Cc2cc(NS(C)(=O)=O)ccc2O[C@@H]1CN(C)Cc1ccc(C(F)(F)F)cc1 |
| < 0.015 µM | COc1cc(OC)cc(C(=O)Nc2nc(-c3ccc4c(c3)CCN4C(=O)CN3CCOCC3)cs2)c1 |
| 10.7 µM | C[C@@H]1CN([C@@H](C)CO)C(=O)c2cc(NC(=O)NC3CCCCC3)ccc2O[C@H]1CN(C)Cc1ccncc1 |
| 0.215 µM | C[C@@H]1CN([C@H](C)CO)C(=O)c2cc(NC(=O)Cc3cn(C)c4ccccc34)ccc2O[C@H]1CN(C)S(=O)(=O)c1ccccc1 |
| 9.87 µM | C[C@@H]1CN([C@H](C)CO)C(=O)c2cc(NC(=O)Cc3cn(C)c4ccccc34)ccc2O[C@H]1CN(C)S(C)(=O)=O |
| 0.123 µM | CC(C)NC(=O)Nc1ccc2c(c1)C(=O)N([C@H](C)CO)C[C@@H](C)[C@H](CN(C)S(=O)(=O)c1ccc(Cl)cc1)O2 |
| 12.3 µM | C[C@H]1CN([C@@H](C)CO)C(=O)c2cc(NC(=O)Cc3cn(C)c4ccccc34)ccc2O[C@H]1CN(C)S(=O)(=O)c1ccc(Cl)cc1 |
| 1.64 µM | C[C@@H]1CN([C@H](C)CO)C(=O)c2cc(NS(C)(=O)=O)ccc2O[C@H]1CN(C)S(=O)(=O)c1ccc(Cl)cc1 |
| 0.593 µM | C[C@@H]1CN([C@H](C)CO)C(=O)c2cc(NC(=O)c3ccncc3)ccc2O[C@H]1CN(C)S(=O)(=O)c1ccc(Cl)cc1 |
| 10 µM | C[C@@H]1CN([C@@H](C)CO)C(=O)c2cc(NC(=O)Cc3cn(C)c4ccccc34)ccc2O[C@@H]1CN(C)S(=O)(=O)c1ccc(Cl)cc1 |
| 13.7 µM | C[C@@H]1CN([C@H](C)CO)C(=O)c2cc(NS(=O)(=O)c3ccc(F)cc3)ccc2O[C@H]1CN(C)S(=O)(=O)c1ccc(Cl)cc1 |
| 0.0304 µM | C[C@@H]1CN([C@H](C)CO)C(=O)c2cc(NC(=O)C3CCCCC3)ccc2O[C@H]1CN(C)S(=O)(=O)c1ccc(Cl)cc1 |
| 3.39 µM | C[C@@H]1CN([C@H](C)CO)C(=O)c2cc(NS(=O)(=O)c3cn(C)cn3)ccc2O[C@H]1CN(C)S(=O)(=O)c1ccc(Cl)cc1 |
| 11.5 µM | C[C@@H]1CN([C@H](C)CO)C(=O)c2cc(NC(=O)Cc3cn(C)c4ccccc34)ccc2O[C@@H]1CN(C)S(=O)(=O)c1ccc(Cl)cc1 |
| 0.856 µM | C[C@@H]1CN([C@H](C)CO)C(=O)c2cc(NC(=O)Nc3ccc4c(c3)OCO4)ccc2O[C@H]1CN(C)S(=O)(=O)c1ccc(Cl)cc1 |
| 0.865 µM | C[C@@H]1CN([C@H](C)CO)C(=O)c2cc(NC(=O)Cc3cn(C)c4ccccc34)ccc2O[C@H]1CN(C)Cc1ccc2c(c1)OCO2 |
| 2.69 µM | COc1ccc(S(=O)(=O)Nc2ccc3c(c2)C(=O)N([C@H](C)CO)C[C@@H](C)[C@H](CN(C)S(=O)(=O)c2ccc(Cl)cc2)O3)cc1 |

| AC50 | Compound |
| --- | --- |
| 17.9 µM | C[C@@H]1CN([C@H](C)CO)C(=O)c2cc(NC(=O)Cc3cn(C)c4ccccc34)ccc2O[C@H]1CN(C)C |
| 6.39 µM | C[C@@H]1CN([C@H](C)CO)C(=O)c2cc(NC(=O)Cc3cn(C)c4ccccc34)ccc2O[C@H]1CN(C)S(=O)(=O)c1cn(C)cn1 |
| 1.55 µM | C[C@@H]1CN([C@H](C)CO)C(=O)c2cc(NC(=O)Cc3cn(C)c4ccccc34)ccc2O[C@H]1CN(C)Cc1ccccc1 |
| 0.174 µM | C[C@@H]1CN([C@H](C)CO)C(=O)c2cc(NC(=O)Cc3cn(C)c4ccccc34)ccc2O[C@H]1CN(C)S(=O)(=O)c1ccc(Cl)cc1 |
| 17.4 µM | C[C@H]1CN([C@@H](C)CO)C(=O)c2cc(NC(=O)Cc3cn(C)c4ccccc34)ccc2O[C@@H]1CN(C)S(=O)(=O)c1ccc(Cl)cc1 |
| 0.0708 µM | C[C@@H]1CN([C@H](C)CO)C(=O)c2cc(NC(=O)Nc3ccc(F)cc3)ccc2O[C@H]1CN(C)S(=O)(=O)c1ccc(Cl)cc1 |
| 2.18 µM | C[C@@H]1CN([C@H](C)CO)C(=O)c2cc(NC(=O)Cc3cn(C)c4ccccc34)ccc2O[C@H]1CN(C)C(=O)Nc1ccc(C(F)(F)F)cc1 |
| 8.3 µM | C[C@@H]1CN([C@H](C)CO)C(=O)c2cc(NC(=O)Cc3cn(C)c4ccccc34)ccc2O[C@H]1CN(C)C(=O)Nc1cccc2ccccc12 |
| > 70 µM (inactive) | C[C@H](CO)N1C[C@H](C)[C@H](CN(C)CC2CCCCC2)Oc2c(NS(=O)(=O)c3cn(C)cn3)cccc2C1=O |
| 2.01 µM | COc1ccc(S(=O)(=O)N(C)C[C@@H]2Oc3ccc(NC(=O)Cc4cn(C)c5ccccc45)cc3C(=O)N([C@H](C)CO)C[C@H]2C)cc1 |
| > 70 µM (inactive) | O=C(C[C@@H]1CC[C@@H](NC(=O)CC2CC2)[C@H](CO)O1)NCc1ccc(Cl)cc1 |
| 0.094 µM | Cc1noc(C)c1NC(=O)N(C)C[C@H]1Oc2cc(C#CCC3CCCC3)ccc2S(=O)(=O)N([C@H](C)CO)C[C@@H]1C |
| 9.18 µM | C[C@@H]1CN([C@H](C)CO)C(=O)c2cc(NC(=O)Cc3cn(C)c4ccccc34)ccc2O[C@H]1CN(C)C(=O)NC1CCCCC1 |
| 7.1 µM | Cc1noc(C)c1NC(=O)Nc1ccc2c(c1)C(=O)N([C@H](C)CO)C[C@@H](C)[C@H](CN(C)S(=O)(=O)c1ccc(Cl)cc1)O2 |
| > 70 µM (inactive) | CO[C@H]1CN(C)C(=O)c2cc(NC(=O)c3ccccc3F)ccc2OC[C@@H](C)N(C(C)=O)C[C@@H]1C |
| 6.97 µM | Cc1noc(C)c1NC(=O)N(C)C[C@@H]1Oc2ccc(NC(=O)Cc3cn(C)c4ccccc34)cc2C(=O)N([C@H](C)CO)C[C@H]1C |
| 9.24 µM | C[C@@H]1CN([C@H](C)CO)C(=O)c2cc(NC(=O)Cc3cn(C)c4ccccc34)ccc2O[C@H]1CN(C)CC1CCCCC1 |
| 0.628 µM | C[C@@H]1CN([C@H](C)CO)C(=O)c2cc(N(C)C)ccc2O[C@H]1CN(C)S(=O)(=O)c1ccc(Cl)cc1 |
| 33.2 µM | C[C@@H]1CN([C@H](C)CO)C(=O)Cc2cc(NC(=O)Cc3cn(C)c4ccccc34)ccc2O[C@H]1CN(C)S(=O)(=O)c1ccc(F)cc1 |
| > 70 µM (inactive) | O=C(C[C@H]1CC[C@H](NC(=O)CC2CC2)[C@@H](CO)O1)NCc1ccc(Cl)cc1 |
| 0.354 µM | C[C@@H]1CN([C@H](C)CO)C(=O)c2cc(NC(=O)NC3CCCCC3)ccc2O[C@H]1CN(C)S(=O)(=O)c1ccc(Cl)cc1 |
| 0.304 µM | COc1ccc(NC(=O)Nc2ccc3c(c2)C(=O)N([C@H](C)CO)C[C@@H](C)[C@H](CN(C)S(=O)(=O)c2ccc(Cl)cc2)O3)cc1 |
| > 70 µM (inactive) | C[C@@H]1CN([C@H](C)CO)C(=O)c2cc(NC(=O)CCCN(C)C)ccc2O[C@H]1CN(C)S(=O)(=O)c1ccc(Cl)cc1 |
| > 70 µM (inactive) | C[C@@H]1CN([C@@H](C)CO)C(=O)Cc2cc(NC(=O)CCCN(C)C)ccc2O[C@H]1CN(C)Cc1ccncc1 |
| 0.0374 µM | C[C@H](C(=O)NC1CCCC1)N(C(=O)Cn1nnc(-c2ccc3c(c2)OCO3)n1)C1CCCCC1 |

Same assay, conditions: 3 h, at 35 µM (top of the series)

| activity change, negative = inhibition | Compound |
| --- | --- |
| inactive | CC(C)NC(=O)Nc1cccc2c1O[C@@H](CN(C)Cc1ccc(C(F)(F)F)cc1)[C@@H](C)CN([C@@H](C)CO)C2=O |
| inactive | Cc1ccc(S(=O)(=O)Nc2ccc3c(c2)C(=O)N([C@H](C)CO)C[C@@H](C)[C@H](CN(C)S(=O)(=O)c2ccc(Cl)cc2)O3)cc1 |
| inactive | CCCNC(=O)N(C)C[C@@H]1Oc2cc(-c3cncnc3)ccc2S(=O)(=O)N([C@@H](C)CO)C[C@@H]1C |
| inactive | C[C@@H]1CN([C@@H](C)CO)C(=O)Cc2cc(NS(=O)(=O)c3cn(C)cn3)ccc2O[C@H]1CN(C)Cc1ccc(Cl)c(Cl)c1 |
| inactive | C[C@@H]1CN([C@H](C)CO)C(=O)c2cc(NC(=O)Cc3cn(C)c4ccccc34)ccc2O[C@H]1CN(C)Cc1ccc(-c2ccccc2)cc1 |
| inactive | Cc1ccccc1-c1ccc2c(c1)O[C@H](CN(C)C(=O)Nc1ccc(F)cc1)[C@H](C)CN([C@H](C)CO)S2(=O)=O |
| inactive | C[C@@H]1CN([C@H](C)CO)C(=O)c2cc(NC(=O)Nc3ccc(C(F)(F)F)cc3)ccc2O[C@H]1CN(C)S(=O)(=O)c1ccc(Cl)cc1 |
| inactive | C[C@@H]1CN([C@H](C)CO)C(=O)c2cc(NC(=O)Nc3ccccc3)ccc2O[C@H]1CN(C)S(=O)(=O)c1ccc(Cl)cc1 |
| inactive | C[C@@H]1CN([C@@H](C)CO)C(=O)Cc2cc(NS(=O)(=O)c3cn(C)cn3)ccc2O[C@@H]1CN(C)Cc1ccc(Cl)c(Cl)c1 |
| inactive | CO[C@H]1CN(C)C(=O)c2ccc(NC(=O)C3CCCC3)cc2OC[C@@H](C)N(C(=O)CC2CC2)C[C@@H]1C |
| inactive | C[C@@H]1CN([C@H](C)CN(C)C)C(=O)c2cc(NC(=O)Cc3cn(C)c4ccccc34)ccc2O[C@H]1CN(C)S(=O)(=O)c1ccc(Cl)cc1 |
| inactive | C[C@H](CO)N1C[C@H](C)[C@H](CN(C)S(=O)(=O)c2ccc(Cl)cc2)Oc2ccc(NC(=O)Cc3cn(C)c4ccccc34)cc2C1=O |
| inactive | C[C@@H]1CN([C@H](C)CO)C(=O)c2cc(NC(=O)Cc3cn(C)c4ccccc34)ccc2O[C@H]1CN(C)Cc1ccc(Oc2ccccc2)cc1 |
